{"source": "ChEMBL document CHEMBL4725371", "about": "“A Novel Redox Modulator Induces a GPX4-Mediated Cell Death That Is Dependent on Iron and Reactive Oxygen Species” (J Med Chem, 2020)", "key": {"[1]": {"molecular_target": "T1, Phospholipid hydroperoxide glutathione peroxidase GPX4 (Homo sapiens) (UniProt P36969)", "T1 sequence (whole entry)": "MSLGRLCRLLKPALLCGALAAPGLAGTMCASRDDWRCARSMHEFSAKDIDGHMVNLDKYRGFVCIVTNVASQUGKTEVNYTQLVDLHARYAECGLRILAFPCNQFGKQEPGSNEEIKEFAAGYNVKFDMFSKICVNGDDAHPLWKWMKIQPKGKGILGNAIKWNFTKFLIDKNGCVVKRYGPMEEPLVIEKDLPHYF", "assay": "Binding affinity to GPX4 in human PANC-1 cells assessed as protein destabilization by measuring reduction in melting temperature at 100 uM measured after 1 hr by thermal shift assay", "format": "cell-based"}, "MIA PaCa-2 [2]": {"tested_on": "MIA PaCa-2", "assay": "Down regulation of LRPPRC gene expression in human MIA PaCa-2 cells at 3 times IC50 measured after 4 hrs by Trizol reagent based Bru labelling based gene sequence analysis", "format": "functional, cell-based", "method_in_brief": "(§1)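 Bru-seq: 2 × 10⁶ cells were seeded in duplicate and treated at 3 × IC50 for 4 h. Bromouridine (2 mM final) was added for the last 30 min at 37 °C. Total RNA was extracted in TRIzol. BrU-labelled RNA was captured with anti-BrdU magnetic beads, made into cDNA libraries and deep-sequenced.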"}, "MIA PaCa-2 [3]": {"tested_on": "MIA PaCa-2", "assay": "Effect on glutathione level in human MIA PaCa-2 cells at 1.5 to 6 uM measured after 2 to 4 hrs by GSH/GSSG-glo assay", "format": "functional, cell-based", "conditions": "dose microM 1.5-6, time hrs 2-4", "method_in_brief": "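GSH/GSSG-Glo luminescent assay: 15,000–20,000 MIA PaCa-2 cells per well, attached overnight, treated 2 h and 4 h. Cells were lysed with total or oxidized glutathione reagent, then luciferin generation (30 min, room temperature) and detection reagents added. Luminescence was read after 15 min. Ratio was computed from net RLU as (total − GSSG)/(GSSG/2).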"}, "MIA PaCa-2 [4]": {"tested_on": "MIA PaCa-2", "assay": "Inhibition of colony formation in human MIA PaCa-2 cells at 0.4 to 0.8 uM measured after 7 to 9 days in presence of ferroptosis inhibitor ferrostatin-1 by crystal violet staining based assay", "format": "functional, cell-based", "conditions": "dose microM 0.4-0.8, time day 7-9", "method_in_brief": "(§2)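 Cells seeded overnight in 96-well plates at 300 cells/well (MIA PaCa-2) or 600 cells/well (BxPC-3), in RPMI 1640 with 10% FBS. Inhibitor added 1 h before compound, then continuous exposure for 7–9 days until control wells were 80–90% confluent. Stained with 0.05% crystal violet for 30 min, imaged after overnight drying and quantified.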"}, "MIA PaCa-2 [5]": {"tested_on": "MIA PaCa-2", "assay": "Induction of ferroptosis in human MIA PaCa-2 cells assessed as increase in lipid peroxidation measured after 24 hrs by C11-BODIPY dye based fluorescence assay", "format": "functional, cell-based", "method_in_brief": "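MIA PaCa-2 cells were treated for the set time, then given 10 μM C11-BODIPY for 30 min at 37 °C and washed. Fluorescence was read at 581/591 nm (reduced dye) and 488/510 nm (oxidized dye). The intensity ratio was compared by unpaired t-test.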"}, "MIA PaCa-2 [6]": {"tested_on": "MIA PaCa-2", "assay": "Inhibition of colony formation in human MIA PaCa-2 cells at 0.4 to 0.8 uM measured after 7 to 9 days in presence of autophagy inhibitor chloroquine by crystal violet staining based assay", "format": "functional, cell-based", "conditions": "dose microM 0.4-0.8, time day 7-9", "method_in_brief": "as §2"}, "MIA PaCa-2 [7]": {"tested_on": "MIA PaCa-2", "assay": "Inhibition of colony formation in human MIA PaCa-2 cells at 0.375 to 0.75 uM measured after 7 to 9 days in presence of GPX4 inhibitor RSL3 by crystal violet staining based assay", "format": "functional, cell-based", "conditions": "dose microM 0.375-0.75, time day 7-9", "method_in_brief": "as §2"}, "MIA PaCa-2 [8]": {"tested_on": "MIA PaCa-2", "assay": "Down regulation of PNPT1 expression in human MIA PaCa-2 cells at 3 times IC50 measured after 4 hrs by proteomics analysis", "format": "functional, cell-based"}, "MIA PaCa-2 [9]": {"tested_on": "MIA PaCa-2", "assay": "Inhibition of colony formation in human MIA PaCa-2 cells at 0.5 uM measured after 7 to 9 days in presence of iron chelator deferoxamine by crystal violet staining based assay", "format": "functional, cell-based", "conditions": "time day 7-9", "method_in_brief": "as §2"}, "MIA PaCa-2 [10]": {"tested_on": "MIA PaCa-2", "assay": "Down regulation of PNPT1 gene expression in human MIA PaCa-2 cells at 3 times IC50 measured after 4 hrs by Trizol reagent based Bru labelling based gene sequence analysis", "format": "functional, cell-based", "method_in_brief": "as §1"}, "BXPC-3 [11]": {"tested_on": "BXPC-3", "assay": "Cytotoxicity against human BXPC-3 cells measured after 72 hrs by MTT assay", "format": "functional, cell-based", "conditions": "BXPC-3, 72 h", "method_in_brief": "(§3)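 Cells were kept in RPMI 1640 with 10% FBS at 37 °C, 5% CO₂, under 35 passages. Cells were seeded, attached overnight and treated with compound or DMSO for 72 h. MTT was added at 0.3 mg/mL for 3 h, then dissolved in DMSO and read as absorbance at 570 nm. IC50 was fitted from the curve. Values are mean ± sd of three independent experiments.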"}, "BXPC-3 [12]": {"tested_on": "BXPC-3", "assay": "Inhibition of colony formation in human BXPC-3 cells at 0.375 uM measured after 7 to 9 days in presence of GPX4 inhibitor RSL3 by crystal violet staining based assay", "format": "functional, cell-based", "conditions": "time day 7-9", "method_in_brief": "as §2"}, "MIA PaCa-2 [13]": {"tested_on": "MIA PaCa-2", "assay": "Cytotoxicity against human MIA PaCa-2 cells measured after 72 hrs in presence of N-acetylcysteine by MTT assay", "format": "functional, cell-based", "conditions": "MIA PaCa-2, 72 h"}, "MIA PaCa-2 [14]": {"tested_on": "MIA PaCa-2", "assay": "Inhibition of colony formation in human MIA PaCa-2 cells at 0.5 uM measured after 7 to 9 days in presence of ferroptosis inhibitor liproxstatin-1 by crystal violet staining based assay", "format": "functional, cell-based", "conditions": "time day 7-9", "method_in_brief": "as §2"}, "MIA PaCa-2 [15]": {"tested_on": "MIA PaCa-2", "assay": "Cytotoxicity against human MIA PaCa-2 cells measured after 72 hrs by MTT assay", "format": "functional, cell-based", "conditions": "MIA PaCa-2, 72 h", "method_in_brief": "as §3"}, "[16]": {"assay": "Plasma concentration in CD-1 mouse at 10 mg/kg, ip measured after 7 hrs by LC-MS/MS analysis", "format": "ADME, organism-based", "method_in_brief": "(§4)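 CD-1 mice dosed IP at 10 mg/kg or PO at 20 mg/kg, n=2 per route. Blood taken with heparinized pipettes at 0.5, 2, 4 and 7 h and spun at 15,000 rpm for 10 min. Plasma stored at −80 °C, then measured by LC-MS/MS.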"}, "[17]": {"molecular_target": "Signal transducer and activator of transcription 3 (Homo sapiens) (UniProt P40763)", "sequence (P40763 whole entry)": "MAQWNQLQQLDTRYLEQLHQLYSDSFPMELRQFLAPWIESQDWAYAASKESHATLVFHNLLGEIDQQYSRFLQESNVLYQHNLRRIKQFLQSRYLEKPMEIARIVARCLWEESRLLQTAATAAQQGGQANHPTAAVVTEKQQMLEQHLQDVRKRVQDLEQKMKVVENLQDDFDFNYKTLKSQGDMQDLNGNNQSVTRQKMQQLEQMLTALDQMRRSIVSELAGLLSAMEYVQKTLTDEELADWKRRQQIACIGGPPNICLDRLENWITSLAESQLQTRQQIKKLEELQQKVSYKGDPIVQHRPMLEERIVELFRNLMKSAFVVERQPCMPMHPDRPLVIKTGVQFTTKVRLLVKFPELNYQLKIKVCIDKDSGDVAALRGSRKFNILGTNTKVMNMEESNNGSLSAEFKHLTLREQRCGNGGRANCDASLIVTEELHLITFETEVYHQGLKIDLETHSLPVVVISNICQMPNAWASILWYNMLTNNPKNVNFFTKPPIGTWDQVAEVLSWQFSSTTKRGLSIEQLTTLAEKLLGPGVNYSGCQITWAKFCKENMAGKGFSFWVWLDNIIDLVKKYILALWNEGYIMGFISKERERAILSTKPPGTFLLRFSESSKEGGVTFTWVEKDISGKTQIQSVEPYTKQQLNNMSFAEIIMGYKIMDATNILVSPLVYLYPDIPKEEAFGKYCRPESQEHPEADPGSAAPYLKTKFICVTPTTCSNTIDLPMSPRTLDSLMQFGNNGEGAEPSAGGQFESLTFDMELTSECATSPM", "assay": "Inhibition of STAT3 phosphorylation in human MIA PaCa-2 cells at 1 to 1.5 uM measured after 4 hrs by Western blot analysis", "format": "cell-based", "conditions": "dose microM 1-1.5, time 4.0 hrs", "method_in_brief": "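Cells were treated 4 h at the stated concentrations and lysed in RIPA with protease and phosphatase inhibitors. 25 μg protein was resolved on 10% SDS gels, transferred to PVDF and probed for STAT3, pSTAT3, pH2AX and GAPDH. Detection used fluorescent secondary antibodies, with normalisation to loading control.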"}, "[18]": {"assay": "Half life in mouse liver microsomes at 10 uM in presence of NADPH by LC-MS/MS analysis", "format": "ADME, Microsome", "conditions": "liver microsomes", "method_in_brief": "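Compound (10 μM working solution in 0.1 M phosphate buffer with 3.3 mM MgCl₂) was incubated with mouse liver microsomes and NADPH. Verapamil served as reference. Samples were taken at 0, 5, 10, 15, 30, 45 and 60 min and centrifuged at 3500 g. Supernatant was run by LC-MS/MS. t1/2 came from the slope of ln(peak area ratio) against time.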"}, "[19]": {"assay": "Plasma concentration in CD-1 mouse at 20 mg/kg, po measured after 7 hrs by LC-MS/MS analysis", "format": "ADME, organism-based", "method_in_brief": "as §4"}}, "note": "The source made the active and inactive calls. The rule behind the calls is not given here."}
{"molecule": "CN1CCN(c2ccc(NC3=CC(=O)c4ncncc4C3=O)cc2)CC1", "values": [{"measurement": "Activity", "setting": "[1]", "result": "Active"}, {"measurement": "Activity", "setting": "MIA PaCa-2 [2]", "result": "Active"}, {"measurement": "Activity", "setting": "MIA PaCa-2 [3]", "result": "inactive"}, {"measurement": "inhibition", "setting": "MIA PaCa-2 [4]", "result": "Active"}, {"measurement": "Activity", "setting": "MIA PaCa-2 [5]", "result": "Dose-dependent effect"}, {"measurement": "inhibition", "setting": "MIA PaCa-2 [6]", "result": "Active"}, {"measurement": "inhibition", "setting": "MIA PaCa-2 [7]", "result": "inactive"}, {"measurement": "Activity", "setting": "MIA PaCa-2 [8]", "result": "Active"}, {"measurement": "inhibition", "setting": "MIA PaCa-2 [9]", "result": "inactive"}, {"measurement": "Activity", "setting": "MIA PaCa-2 [10]", "result": "Active"}, {"measurement": "IC50", "setting": "BXPC-3 [11]", "result": 900, "unit": "nM"}, {"measurement": "inhibition", "setting": "BXPC-3 [12]", "result": "inactive"}, {"measurement": "IC50", "setting": "MIA PaCa-2 [13]", "result": 1110, "unit": "nM"}, {"measurement": "inhibition", "setting": "MIA PaCa-2 [14]", "result": "inactive"}, {"measurement": "IC50", "setting": "MIA PaCa-2 [15]", "result": 640, "unit": "nM"}, {"measurement": "concentration at 7 h", "setting": "[16]", "result": 4.5, "unit": "ng/mL"}, {"measurement": "inhibition", "setting": "[17]", "result": "Active"}, {"measurement": "half-life at 10 µM", "setting": "[18]", "result": "> 1", "unit": "h"}, {"measurement": "concentration at 7 h", "setting": "[19]", "result": 23.3, "unit": "ng/mL"}]}
